Test results taken from ChEMBL document CHEMBL4725490, “Decreasing HepG2 Cytotoxicity by Lowering the Lipophilicity of Benzo[d]oxazolephosphinate Ester Utrophin Modulators” (ACS Med Chem Lett, 2020).
Converted amounts (≈) assume the structure as drawn. The source made the active and inactive calls. The calls are words filed in the database; no cut-off is given here.

Assays:
[1] = Kinetic aqueous solubility of the compound
[2] = Half life in mouse hepatocyte; settings: hepatocytes
[3] = Lipophilicity, log D of the compound at pH 7.4; settings: buffer
[4] = Protein binding in mouse plasma
[5] = Inhibition of firefly luciferase activity using ATP as substrate preincubated followed by substrate addition and measured after 15 mins by firefly luciferase reporter gene assay; design: species or system Photinus pyralis
Summary of the method: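 Biochemical counter-screen measuring direct inhibition of recombinant firefly luciferase enzyme activity, used to flag interference in the H2K reporter assay.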

[6] = Apparent permeability across basolateral to apical side in human Caco2 cells; settings: Caco-2
[7] = Apparent permeability across apical to basolateral side in human Caco2 cells; settings: Caco-2
HepG2 = assay: Cytotoxicity against human HepG2 cells assessed as reduction in cell viability incubated for 40 hrs by cell titer glo assay; type: ADME, cell-based; settings: HepG2, 40 h
Mus musculus = species: Mus musculus; assay: Modulation activity of utrophin in dystrophic mouse muscle cells assessed increase in utrophin protein level by western blot analysis relative to control; settings: filed as modulator
Summary of the method: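 LUmdx dystrophic mouse muscle cells were treated with compound, and utrophin protein was quantified by Western blot. Values are fold increase in utrophin level.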

[8] = Intrinsic clearance in mouse hepatocyte; settings: hepatocytes

Structure (SMILES): CCP(=O)(OC)c1ccc2oc(-c3cncc(C(F)F)c3)nc2c1 (stereo not given)
- solubility kinetic [1]: 440 µM (≈ 155 µg/mL)
- half-life [2]: > 240 min
- logD [3]: 1.86
- fraction unbound [4]: 0.26
- IC50 [5]: Not Active

Structure (SMILES): CCP(=O)(OC)c1ccc2oc(-c3ccc(C(F)F)cc3)nc2c1 (stereo not given)
- solubility kinetic [1]: 530 µM (≈ 186 µg/mL)
- logD [3]: 3.06
- fraction unbound [4]: 0.02
- IC50 [5]: Not Active

Structure (SMILES): CCP(=O)(OC)c1ccc2oc(-c3ccc(OC)cc3)nc2c1 (stereo not given)
- Papp B→A [6]: 10.7 ×10⁻⁶ cm/s
- solubility kinetic [1]: 265 µM (≈ 87.8 µg/mL)
- Papp A→B [7]: 13.3 ×10⁻⁶ cm/s
- IC50 (HepG2): 200 µM
- IC50 ([5]; read-out: IC50): 0.19 µM

Structure (SMILES): CCP(=O)(OC)c1ccc2nc(-c3ccc(C(F)F)cc3)oc2c1 (stereo not given)
- Activity (Mus musculus): Active
- solubility kinetic [1]: 556 µM (≈ 195 µg/mL)
- logD [3]: 2.98
- fraction unbound [4]: 0.04
- IC50 [5]: Not Active

Structure (SMILES): CCP(=O)(OC)c1ccc2nc(-c3cncc(C(F)F)c3)oc2c1 (stereo not given)
- solubility kinetic [1]: 487 µM (≈ 172 µg/mL)
- half-life [2]: > 240 min
- logD [3]: 2.08
- fraction unbound [4]: 0.23
- IC50 [5]: Not Active

Structure (SMILES): CCP(=O)(OC)c1ccc2oc(-c3ccc4c(c3)OC(F)(F)O4)nc2c1 (stereo not given)
- Papp B→A [6]: 11.7 ×10⁻⁶ cm/s
- solubility kinetic [1]: 576 µM (≈ 220 µg/mL)
- half-life [2]: 154 min
- Papp A→B [7]: 12.7 ×10⁻⁶ cm/s
- logD [3]: 2.4
- fraction unbound [4]: 0.02
- IC50 ([5]; read-out: IC50): 23.6 µM

Structure (SMILES): CCP(=O)(OC)c1ccc2oc(-c3cccc(OC(F)F)c3)nc2c1 (stereo not given)
- Papp B→A [6]: 9.37 ×10⁻⁶ cm/s
- half-life [2]: 13 min
- Papp A→B [7]: 13.3 ×10⁻⁶ cm/s
- IC50 ([5]; read-out: IC50): > 30 µM

Structure (SMILES): CCP(=O)(OC)c1ccc2nc(-c3cccc(OC(F)F)c3)oc2c1 (stereo not given)
- Papp B→A [6]: 15.9 ×10⁻⁶ cm/s
- solubility kinetic [1]: 8.4 µM (≈ 3.09 µg/mL)
- half-life [2]: 37 min
- Papp A→B [7]: 18.1 ×10⁻⁶ cm/s
- logD [3]: 3.2
- fraction unbound [4]: 0.04
- IC50 [5]: Not Active

Structure (SMILES): CCP(=O)(OC)c1ccc2nc(-c3cccnc3C(F)(F)F)oc2c1 (stereo not given)
- solubility kinetic [1]: 699 µM (≈ 259 µg/mL)
- half-life [2]: 5 min
- logD [3]: 1.98
- fraction unbound [4]: 0.24
- IC50 [5]: Not Active

Structure (SMILES): CCP(=O)(OC)c1ccc2nc(-c3ccnc(OC(F)F)c3)oc2c1 (stereo not given)
- Papp B→A [6]: 16.9 ×10⁻⁶ cm/s
- solubility kinetic [1]: 834 µM (≈ 307 µg/mL)
- half-life [2]: > 240 min
- Papp A→B [7]: 21.8 ×10⁻⁶ cm/s
- logD [3]: 2.6
- fraction unbound [4]: 0.07
- IC50 ([5]; read-out: IC50): > 30 µM

Structure (SMILES): CCP(=O)(OC)c1ccc2oc(-c3ccnc(OC(F)F)c3)nc2c1 (stereo not given)
- Activity (Mus musculus): Active
- Papp B→A [6]: 20.6 ×10⁻⁶ cm/s
- solubility kinetic [1]: 733 µM (≈ 270 µg/mL)
- half-life [2]: > 240 min
- Papp A→B [7]: 22.3 ×10⁻⁶ cm/s
- logD [3]: 2.2
- IC50 (HepG2): 200 µM
- fraction unbound [4]: 0.14
- IC50 ([5]; read-out: IC50): > 30 µM

Structure (SMILES): CCP(=O)(OC)c1ccc2nc(-c3ccc4c(c3)OC(F)(F)O4)oc2c1 (stereo not given)
- Papp B→A [6]: 16.2 ×10⁻⁶ cm/s
- solubility kinetic [1]: 574 µM (≈ 219 µg/mL)
- half-life [2]: 154 min
- Papp A→B [7]: 17.2 ×10⁻⁶ cm/s
- IC50 (HepG2): 68.9 µM
- fraction unbound [4]: 0.02
- IC50 ([5]; read-out: IC50): > 30 µM

Structure (SMILES): CCP(=O)(OC)c1ccc2oc(-c3cccc(C(F)F)c3)nc2c1 (stereo not given)
- Papp B→A [6]: 10.1 ×10⁻⁶ cm/s
- solubility kinetic [1]: > 250 µM
- half-life [2]: 20 min
- Papp A→B [7]: 14.2 ×10⁻⁶ cm/s
- logD [3]: 3.09
- fraction unbound [4]: 0.06
- IC50 ([5]; read-out: IC50): 2.48 µM

Structure (SMILES): CCP(=O)(OC)c1ccc2oc(-c3cncc(C(F)(F)F)c3)nc2c1 (stereo not given)
- Activity (Mus musculus): Active
- solubility kinetic [1]: 477 µM (≈ 177 µg/mL)
- half-life [2]: > 240 min
- logD [3]: 2.44
- fraction unbound [4]: 0.25
- IC50 [5]: Not Active

Structure (SMILES): CCP(=O)(OC)c1ccc2oc(-c3cccc(C(F)(F)F)c3)nc2c1 (stereo not given)
- IC50 ([5]; read-out: IC50): 12.1 µM

Structure (SMILES): CCP(=O)(OC)c1ccc2oc(-c3ccccc3OC(F)F)nc2c1 (stereo not given)
- Papp B→A [6]: 15.7 ×10⁻⁶ cm/s
- solubility kinetic [1]: 366 µM (≈ 134 µg/mL)
- half-life [2]: < 3 min
- Papp A→B [7]: 18.8 ×10⁻⁶ cm/s
- logD [3]: 2.45
- fraction unbound [4]: 0.03
- IC50 [5]: Not Active

Structure (SMILES): CCP(=O)(OC)c1ccc2nc(-c3ccc(F)cc3C(F)F)oc2c1 (stereo not given)
- Papp B→A [6]: 11.5 ×10⁻⁶ cm/s
- solubility kinetic [1]: 469 µM (≈ 173 µg/mL)
- half-life [2]: 38 min
- Papp A→B [7]: 12.3 ×10⁻⁶ cm/s
- logD [3]: 3.59
- fraction unbound [4]: 0.03
- IC50 [5]: Not Active

Structure (SMILES): CCP(=O)(OC)c1ccc2oc(-c3cccnc3C(F)(F)F)nc2c1 (stereo not given)
- solubility kinetic [1]: 854 µM (≈ 316 µg/mL)
- half-life [2]: 4 min
- logD [3]: 2.2
- fraction unbound [4]: 0.11
- IC50 [5]: Not Active

Structure (SMILES): CCP(=O)(OC)c1ccc2nc(-c3cncc(C(F)(F)F)c3)oc2c1 (stereo not given)
- solubility kinetic [1]: 603 µM (≈ 223 µg/mL)
- half-life [2]: > 240 min
- logD [3]: 2.41
- fraction unbound [4]: 0.2
- IC50 [5]: Not Active

Structure (SMILES): CCP(=O)(OC)c1ccc2oc(-c3ccc(F)cc3C(F)F)nc2c1 (stereo not given)
- solubility kinetic [1]: 518 µM (≈ 191 µg/mL)
- half-life [2]: 13 min
- logD [3]: 3.4
- fraction unbound [4]: 0.03
- IC50 [5]: Not Active

Structure (SMILES): CCP(=O)(OC)c1ccc2nc(-c3ccccc3C(F)F)oc2c1 (stereo not given)
- solubility kinetic [1]: 446 µM (≈ 157 µg/mL)
- half-life [2]: < 3 min
- CLH [8]: > 250 µL/min/10^6 cells
- logD [3]: 3.33
- fraction unbound [4]: 0.03
- IC50 [5]: Not Active

Structure (SMILES): CCP(=O)(OC)c1ccc2oc(-c3ccccc3C(F)F)nc2c1 (stereo not given)
- Papp B→A [6]: 11.2 ×10⁻⁶ cm/s
- solubility kinetic [1]: > 250 µM
- half-life [2]: < 3 min
- Papp A→B [7]: 16.2 ×10⁻⁶ cm/s
- logD [3]: 2.8
- fraction unbound [4]: 0.03
- IC50 ([5]; read-out: IC50): 5.73 µM

Structure (SMILES): CCP(=O)(OC)c1ccc2oc(-c3ccc(F)cc3)nc2c1 (stereo not given)
- Papp B→A [6]: 15.7 ×10⁻⁶ cm/s
- solubility kinetic [1]: 378 µM (≈ 121 µg/mL)
- Papp A→B [7]: 18 ×10⁻⁶ cm/s
- logD [3]: 2.8
- IC50 (HepG2): 200 µM
- PPB [4]: 95%
- IC50 ([5]; read-out: IC50): 0.115 µM

Structure (SMILES): CCP(=O)(OC)c1ccc2oc(-c3ccnc(C(F)(F)F)c3)nc2c1 (stereo not given)
- Papp B→A [6]: 11 ×10⁻⁶ cm/s
- half-life [2]: > 240 min
- Papp A→B [7]: 12.3 ×10⁻⁶ cm/s
- IC50 (HepG2): 200 µM
- IC50 [5]: Not Active

Structure (SMILES): CCP(=O)(OC)c1ccc2oc(-c3cccc(OC)c3)nc2c1 (stereo not given)
- Papp B→A [6]: 12.6 ×10⁻⁶ cm/s
- solubility kinetic [1]: > 250 µM
- half-life [2]: < 3 min
- Papp A→B [7]: 15.7 ×10⁻⁶ cm/s
- logD [3]: 3.19
- fraction unbound [4]: 0.04
- IC50 ([5]; read-out: IC50): 0.088 µM
